Measurements as given in ChEMBL document CHEMBL1133640, “Structure-activity studies including a Psi(CH(2)-NH) scan of peptide YY (PYY) active site, PYY(22-36), for interaction with rat intestinal PYY receptors: development of analogues with potent in vivo activity in the intestine” (J Med Chem, 2000).
Where a SMILES comes first, the peptide text is derived from it. [ ]: non-standard residue; d: D form. Bip = N[C@@H](Cc1ccc(-c2ccccc2)cc1)C(=O)O

Tests used:
[1] = molecular target: T1, Neuropeptide Y receptor type 2 (Homo sapiens, UniProt P49146); assay: Affinity against Neuropeptide Y receptor Y2 in SK-N-BE2 cell line
T1 sequence (P49146 whole entry): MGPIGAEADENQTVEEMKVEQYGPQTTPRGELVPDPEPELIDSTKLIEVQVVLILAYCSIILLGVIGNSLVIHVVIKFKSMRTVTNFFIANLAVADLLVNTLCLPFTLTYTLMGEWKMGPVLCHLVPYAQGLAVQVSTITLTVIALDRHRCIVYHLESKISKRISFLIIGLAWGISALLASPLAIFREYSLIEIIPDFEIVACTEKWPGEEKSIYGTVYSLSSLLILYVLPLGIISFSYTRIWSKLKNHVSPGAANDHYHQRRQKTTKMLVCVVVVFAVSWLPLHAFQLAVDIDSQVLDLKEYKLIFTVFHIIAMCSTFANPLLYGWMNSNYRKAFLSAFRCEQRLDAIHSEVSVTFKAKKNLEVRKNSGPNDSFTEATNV

Rattus norvegicus = assay: Tested for in vivo antisecretory potency for inhibiting VIP-induced (30 micro g/kg/h) secretion in isolated jejunum in anesthetized rats.(95% CL); format: functional; details: read-out: ID50 (the source's name)
In short: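 Rats anesthetized, saphenous vein cannulated. Isolated jejunal loop instilled with 2000 μL fluid. At the end the loop is excised, measured and weighed before and after emptying. Net water flux (μL/cm/30 min) = (F-E)2000/L; negative means absorption. 6-8 animals per dose.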

[2] = molecular target: T2, Neuropeptide Y receptor type 2 (Rattus norvegicus, UniProt Q9ERC0); assay: Antisecretory potency, affinity for intestinal PYY of rat jejunum by using short circuit current (SCC) method.; format: tissue-based
[3] = molecular target: Neuropeptide Y receptor type 1 (Homo sapiens, UniProt P25929); assay: Affinity against Neuropeptide Y receptor Y1 in SK-N-MC cell line; format: cell-based
[4] = molecular target: T2, Neuropeptide Y receptor type 2; assay: Tested for the affinity for intestinal PYY from rat jejunum by using short circuit current (SCC) method.
Canis familiaris [5] = organism: Canis familiaris; assay: Peak proabsorptive effects of intralbuminal Infusion on absorption of Na+ in the ileum of awake dogs bearing ileal and/or Colonic Thiry-Vella Fistulasa; format: functional, organism-based; details: Canis lupus familiaris
Canis familiaris [6] = organism: Canis familiaris; assay: Peak proabsorptive effects of intralbuminal Infusion on absorption of water in the ileum of awake dogs bearing ileal and/or Colonic Thiry-Vella Fistulasa; format: functional, organism-based; details: Canis lupus familiaris
Canis familiaris [7] = organism: Canis familiaris; assay: Peak proabsorptive effects of intralbuminal Infusion on absorption of Na+ in the colon of awake dogs bearing ileal and/or Colonic Thiry-Vella Fistulasa; format: functional, organism-based; details: Canis lupus familiaris
Canis familiaris [8] = organism: Canis familiaris; assay: Peak proabsorptive effects of intralbuminal Infusion on absorption of Cl- in the colon of awake dogs bearing ileal and/or Colonic Thiry-Vella Fistulasa; format: functional, organism-based; details: Canis lupus familiaris
Canis familiaris [9] = organism: Canis familiaris; assay: Peak proabsorptive effects of intralbuminal Infusion on absorption of Cl- in the ileum of awake dogs bearing ileal and/or Colonic Thiry-Vella Fistulasa; format: functional, organism-based; details: Canis lupus familiaris
Canis familiaris [10] = organism: Canis familiaris; assay: Peak proabsorptive effects of intralbuminal Infusion on absorption of water in the colon of awake dogs bearing ileal and/or Colonic Thiry-Vella Fistulasa; format: functional, organism-based; details: Canis lupus familiaris

Neuropeptide Y receptor type 1, sequence (P25929 whole entry): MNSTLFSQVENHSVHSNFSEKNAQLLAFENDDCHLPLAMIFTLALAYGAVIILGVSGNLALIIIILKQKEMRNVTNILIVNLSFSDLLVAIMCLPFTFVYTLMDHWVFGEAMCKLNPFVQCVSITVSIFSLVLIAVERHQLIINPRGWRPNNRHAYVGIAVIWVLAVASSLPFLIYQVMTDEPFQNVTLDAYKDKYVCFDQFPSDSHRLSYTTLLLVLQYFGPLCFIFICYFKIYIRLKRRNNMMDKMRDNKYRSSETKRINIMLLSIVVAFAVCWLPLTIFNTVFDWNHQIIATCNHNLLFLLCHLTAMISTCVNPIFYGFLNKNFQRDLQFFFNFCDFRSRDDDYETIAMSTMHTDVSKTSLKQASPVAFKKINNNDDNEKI
T2 sequence (Q9ERC0 whole entry): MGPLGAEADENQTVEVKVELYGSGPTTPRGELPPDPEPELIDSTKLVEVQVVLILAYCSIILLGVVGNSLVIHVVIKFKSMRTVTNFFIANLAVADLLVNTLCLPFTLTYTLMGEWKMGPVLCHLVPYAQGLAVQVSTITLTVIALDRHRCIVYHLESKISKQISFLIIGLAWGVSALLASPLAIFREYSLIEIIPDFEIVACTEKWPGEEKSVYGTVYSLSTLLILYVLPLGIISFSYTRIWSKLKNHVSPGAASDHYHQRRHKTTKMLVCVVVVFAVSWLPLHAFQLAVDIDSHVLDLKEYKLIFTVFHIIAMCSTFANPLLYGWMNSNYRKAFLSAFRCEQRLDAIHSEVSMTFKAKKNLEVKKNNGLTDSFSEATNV

Row | Compound | IC50 [1] | ED50 (Rattus norvegicus) | IC50 [3] | IC50 [4] | further results
1 | CCCC[C@H](NC(=O)[C@H](CO)NC(=O)[C@H](C)NC(C)=O)C(=O)N[C@@H](CCCN=C(N)N)C(=O)N[C@@H](Cc1c[nH]cn1)C(=O)N[C@@H](Cc1ccc(O)cc1)C(=O)N[C@@H](CCCC)C(=O)N[C@@H](CC(N)=O)C(=O)N[C@@H](Cc1c[nH]c2ccccc12)C(=O)N[C@@H](CCC)C(=O)N[C@H](C(=O)N[C@@H](CCCN=C(N)N)C(=O)N[C@@H](CCC(N)=O)C(=O)N[C@@H](CCCN=C(N)N)CN[C@@H](Cc1ccc(O)cc1)C(N)=O)[C@@H](C)O | 1.75 nM | 5.9e-05 µmol/kg | 1570 nM | – | IC50 [2]: 0.31 nM
2 | CC(=O)N[C@@H](C)C(=O)N[C@@H](CO)C(=O)N[C@@H](CC(C)C)C(=O)N[C@@H](CCCN=C(N)N)C(=O)N[C@@H](Cc1c[nH]cn1)C(=O)N[C@@H](Cc1ccc(O)cc1)C(=O)N[C@@H](CC(C)C)C(=O)N[C@@H](CC(N)=O)C(=O)N[C@@H](Cc1c[nH]c2ccccc12)C(=O)N[C@H](C(=O)N[C@H](C(=O)N[C@@H](CCCN=C(N)N)C(=O)N[C@@H](CCC(N)=O)C(=O)N[C@@H](CCCN=C(N)N)C(=O)N[C@@H](Cc1ccc(O)cc1)C(N)=O)[C@@H](C)O)C(C)C | 0.98 nM | 2.1e-06 µmol/kg | 250 nM | – | IC50 [2]: 0.6 nM
3 | CNC(=O)[C@H](Cc1ccc(O)cc1)NC(=O)[C@H](CCCNC(=N)N)NC(=O)[C@H](CCC(N)=O)NC(=O)[C@H](CCCNC(=N)N)NC(=O)[C@@H](NC(=O)[C@@H](NC(=O)[C@H](CC(C)C)NC(=O)[C@H](CC(N)=O)NC(=O)[C@H](CC(C)C)NC(=O)[C@H](Cc1c[nH]c2ccccc12)NC(=O)[C@H](Cc1cnc[nH]1)NC(=O)[C@H](CCCNC(=N)N)NC(=O)[C@H](CC(C)C)NC(=O)[C@H](CO)NC(=O)[C@H](C)NC(C)=O)C(C)C)[C@@H](C)O (Ac-ASLRHWLNLVTRQRY-NHMe) | > 100 nM | – | > 1000 nM | > 100 nM | –
4 | CC(=O)N[C@@H](C)C(=O)N[C@@H](CO)C(=O)N[C@@H](CC(C)C)C(=O)N[C@@H](CCCN=C(N)N)C(=O)N[C@@H](Cc1c[nH]cn1)C(=O)N[C@@H](Cc1ccc(-c2ccccc2)cc1)C(=O)N[C@@H](CC(C)C)C(=O)N[C@@H](CC(N)=O)C(=O)N[C@@H](CC(C)C)C(=O)N[C@H](C(=O)N[C@H](C(=O)N[C@@H](CCCN=C(N)N)C(=O)N[C@@H](CCC(N)=O)C(=O)N[C@@H](CCCN=C(N)N)C(=O)N[C@@H](Cc1ccc(O)cc1)C(N)=O)[C@@H](C)O)C(C)C (Ac-ASLRH[Bip]LNLVTRQRY-NH2) | 14.2 nM | – | 279 nM | 2.42 nM | –
5 | Ac-ASLRHWLNLVTRQRY-NH2 [listing 1 of 2 here] | – | 3.33e-05 µmol/kg | – | – | Absorption (u equiv min-1) (Canis familiaris [5]): 120; Absorption (Canis familiaris [6]): 725 µL/min; Absorption (u equiv min-1) (Canis familiaris [7]): 78; Absorption (u equiv min-1) (Canis familiaris [8]): 77; Absorption (u equiv min-1) (Canis familiaris [9]): 101; Absorption (Canis familiaris [10]): 503 µL/min
6 | Ac-ASLRHWLNLVTRQRY-NH2 [listing 2 of 2 here] | 2.09 nM | – | 77 nM | 3.2 nM | –
7 | Ac-ASLRHYLWLVTRQRY-NH2 | 158 nM | – | 762 nM | 100 nM | –
8 | Ac-ASLRHYWNLVTRQRY-NH2 | 2.08 nM | – | 398 nM | 0.6 nM | –
9 | Ac-ASWRHYLNLVTRQRY-NH2 | – | – | – | 2.1 nM | –
